Reference: ChEMBL document CHEMBL1122886, “Nucleoside conjugates. 6. Synthesis and comparison of antitumor activity of 1-beta-D-arabinofuranosylcytosine conjugates of corticosteroids and selected lipophilic alcohols” (1985)

Tests used:
L1210 [1] = test: In vitro cytotoxicity with cleavage by phosphodiesterase-I concentration for 50% loss of viability was determined at 72 hours.; format: functional; details: Mus musculus, L1210, 72 h; read-out: ED50 (the source's name)
Mus musculus [2] = organism: Mus musculus; test: Weight change observed on day 8 in mice bearing lymphoid leukemia, treatment schedule is 1-5 qd.; format: functional
In short: (§1)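 C3D2F1/J mice (C3H/HEJ female × DBA/2J male), groups of six, average weight 25 g, were inoculated ip with 1 × 10^6 L1210 cells. Ip treatment began 24 h after inoculation, daily on days 1-5 or 1-9, over a wide dose range. Mice were observed daily until death or 45 days. Body-weight change was recorded, and ILS was calculated as (T/C − 1) × 100.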

Mus musculus [3] = organism: Mus musculus; test: Percent increase in life span in mice bearing lymphoid leukemia, treatment schedule is 1-5 qd.; format: functional
In short: (§2)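 C3D2F1/J mice (C3H/HEJ female × DBA/2J male), groups of six, av wt 25 g, inoculated ip with 1 × 10^6 L1210 cells. Daily ip treatment (qd 1-5 or qd 1-9) started 24 h after inoculation, over a wide dose range. Mice observed daily until death or 45 days. ILS = (T/C − 1) × 100. Active range is doses giving ILS ≥25%; optimum dose gives the greatest ILS.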

Mus musculus [4] = organism: Mus musculus; test: Number of animals survived after 30-days in mice bearing lymphoid leukemia, treatment schedule is 1-5 qd.; format: functional; in short: as §2
L1210 [5] = test: Percent hydrolysis by phosphodiesterase I at 24-h incubation after 30-minutes incubation.; format: functional, Mus musculus
Mus musculus [6] = organism: Mus musculus; test: Dose producing greatest increase in life span of mice bearing lymphoid leukemia, treatment schedule is 1-5 qd.; format: functional; in short: as §2
Mus musculus [7] = test: In Vivo Antitumor activity against intraperitoneally inoculated L1210 Lymphoid leukemic mice. Percent increase in life span. Treatment schedule is 1-9 qd.; format: functional; in short: as §2
Mus musculus [8] = test: In Vivo Antitumor activity against intraperitoneally inoculated L1210 Lymphoid leukemic mice. Number of animals survived after 30-days. Treatment schedule is 1-9 qd.; format: functional; in short: as §2
Mus musculus [9] = test: Dose producing greatest increase in life span >/=25% in mice bearing lymphoid leukemia, treatment schedule is 1-5 qd; 20-80 [mg(umol)/kg] /day; format: functional; in short: as §2
Mus musculus [10] = test: In vivo antitumor activity against intraperitoneally inoculated L1210 Lymphoid leukemic mice (Dose producing greatest increase in life span, treatment schedule is 1- 9 qd); format: functional; in short: as §2
Mus musculus [11] = test: In vivo antitumor activity against intraperitoneally inoculated L1210 lymphoid leukemic mice (Weight change observed on day 8.Treatment schedule is 1-9 qd); format: functional; in short: as §1
Mus musculus [12] = test: Dose producing greatest increase in life span >/=25% in mice bearing lymphoid leukemia, treatment schedule is 1-9 qd; 40-80 [mg(umol)/kg] /day; format: functional; in short: as §2
Mus musculus [13] = test: Dose producing greatest increase in life span >/=25% in mice bearing lymphoid leukemia, treatment schedule is 1-5 qd; 40-60 [mg(umol)/kg] /day; format: functional; in short: as §2
Mus musculus [14] = test: Dose producing greatest increase in life span >/=25% in mice bearing lymphoid leukemia, treatment schedule is 1-5 qd; 20-60 [mg(umol)/kg] /day; format: functional; in short: as §2
Mus musculus [15] = test: Dose producing greatest increase in life span >/=25% in mice bearing lymphoid leukemia, treatment schedule is 1-5 qd; 5-80 [mg(umol)/kg] /day; format: functional; in short: as §2
Mus musculus [16] = organism: Mus musculus; test: Percent increase in life span in mice bearing lymphoid leukemia, treatment schedule is 1-9 qd.; format: functional; in short: as §2
Mus musculus [17] = test: Dose producing greatest increase in life span >/=25% in mice bearing lymphoid leukemia, treatment schedule is 1-9 qd; 5-20 [mg(umol)/kg] /day; format: functional; in short: as §2
Mus musculus [18] = organism: Mus musculus; test: Number of animals survived after 30-days in mice bearing lymphoid leukemia, treatment schedule is 1-9 qd.; format: functional; in short: as §2

Structure (SMILES) | EC50 (L1210 [1]) | Weight change (Mus musculus [2]) | ILS (Mus musculus [3]) | Hydrolysis (L1210 [5]) | Optimal dose (Mus musculus [6]) | 30 day survivors (Mus musculus [4]) | also measured
CCCCCCCCCCCCCCCCOP(=O)(O)OC[C@H]1O[C@@H](n2ccc(N)nc2=O)[C@@H](O)[C@@H]1O | 16500 nM | -4.75 g mouse-1 on day 8 | -22% | 0% | 20 mg/kg/day |  | No. of survivors (Mus musculus [4]): 0
Nc1ccn([C@@H]2O[C@H](COP(=O)(O)OCCC34CC5CC(CC(C5)C3)C4)[C@@H](O)[C@@H]2O)c(=O)n1 | 310 nM | 0.87 g mouse-1 on day 8 | 18% | 25% | 40 mg/kg/day | 0 | 
C[C@]12C[C@H](O)[C@H]3[C@@H](CCC4=CC(=O)CC[C@@]43C)[C@@H]1CC[C@@H]2C(=O)COP(=O)(O)O.Nc1ccn([C@@H]2O[C@H](COP(=O)(O)O)[C@@H](O)[C@@H]2O)c(=O)n1 | 80 nM |  |  |  |  |  | 
Nc1ccn([C@@H]2O[C@H](COP(=O)(O)O)[C@@H](O)[C@H]2O)c(=O)n1 | 50 nM |  |  |  |  |  | 
Nc1ccn(C2O[C@H](COP(=O)(O)OP(=O)(O)OCC3CCCCC3)[C@@H](O)[C@@H]2O)c(=O)n1 (stereo partly drawn) | 5600 nM |  |  | 80% |  |  | 
CC12CCC(=O)C=C1CCC1C2C(O)CC2(C)C1CC[C@@H]2C(=O)COP(=O)(O)OP(=O)(O)OC[C@H]1OC(n2ccc(N)nc2=O)[C@@H](O)[C@@H]1O (stereo partly drawn) | 90 nM | -0.45 g mouse-1 on day 8 | 95% | 100% | 60 mg/kg/day | 0 | ILS (Mus musculus [7]): 152%; 30 day survivors (Mus musculus [8]): 2; Active dose range (Mus musculus [9]): 20 mg/kg/day; Optimal dose (Mus musculus [10]): 80 mg/kg/day; Weight change (Mus musculus [11]): -1.95 g mouse-1 on day 8; Active dose range (Mus musculus [12]): 40 mg/kg/day
CC12CCC(=O)C=C1CCC1C2CCC2(C)C1CC[C@@H]2C(=O)COP(=O)(O)OP(=O)(O)OC[C@H]1OC(n2ccc(N)nc2=O)[C@@H](O)[C@@H]1O (stereo partly drawn) | 160 nM | -3.73 g mouse-1 on day 8 | 22% | 100% | 20 mg/kg/day | 0 | 
Nc1ccn(C2O[C@H](COP(=O)(O)OCC3CCCCC3)[C@@H](O)[C@@H]2O)c(=O)n1 (stereo partly drawn) | 7000 nM | -0.67 g mouse-1 on day 8 | -5% | 0% | 40 mg/kg/day | 0 | 
CC12CCC(=O)C=C1CCC1C2C(=O)CC2(C)C1CC[C@]2(O)C(=O)COP(=O)(O)OP(=O)(O)OC[C@H]1OC(n2ccc(N)nc2=O)[C@@H](O)[C@@H]1O (stereo partly drawn) | 80 nM | -0.78 g mouse-1 on day 8 | 36% | 100% | 40 mg/kg/day | 0 | Active dose range (Mus musculus [13]): 40 mg/kg/day
CC12CC(O)C3C4C=CC(=O)C=C4CCC3C1CC[C@]2(O)C(=O)COP(=O)(O)OP(=O)(O)OC[C@H]1OC(n2ccc(N)nc2=O)[C@@H](O)[C@@H]1O (stereo partly drawn) |  |  | 116% |  |  |  | 
CC12CCC(=O)C=C1CCC1C2C(O)CC2(C)C1CC[C@]2(O)C(=O)COP(=O)(O)OP(=O)(O)OC[C@H]1OC(n2ccc(N)nc2=O)[C@@H](O)[C@@H]1O (stereo partly drawn) |  |  | 86% |  |  |  | 
CC12CCC(=O)C=C1CCC1C2CCC2(C)C1CC[C@]2(O)C(=O)COP(=O)(O)OP(=O)(O)OC[C@H]1OC(n2ccc(N)nc2=O)[C@@H](O)[C@@H]1O (stereo partly drawn) | 20 nM | -2.15 g mouse-1 on day 8 | 33% | 100% | 60 mg/kg/day | 0 | Active dose range (Mus musculus [14]): 20 mg/kg/day
CCCCCCCCCCCCCCCCOP(=O)(O)OP(=O)(O)OC[C@H]1OC(n2ccc(N)nc2=O)[C@@H](O)[C@@H]1O (stereo partly drawn) | 4300 nM | 2.92 g mouse-1 on day 8 | 38% | 80% | 40 mg/kg/day | 0 | Active dose range (Mus musculus [14]): 20 mg/kg/day
Nc1ccn(C2O[C@H](COP(=O)(O)OCCCl)[C@@H](O)[C@@H]2O)c(=O)n1 (stereo partly drawn) | 3130 nM |  |  | 2% |  |  | 
Nc1ccn(C2O[C@H](COP(=O)(O)OCC34CC5CC(CC(C5)C3)C4)[C@@H](O)[C@@H]2O)c(=O)n1 (stereo partly drawn) | 1250 nM |  |  | 9% |  |  | 
Nc1ccn([C@@H]2O[C@H](CO)[C@@H](O)[C@@H]2O)c(=O)n1 [CYTARABINE] | 190 nM | -2.66 g mouse-1 on day 8 | 63% |  | 9.2 mg/kg/day | 1 | Active dose range (Mus musculus [15]): 5 mg/kg/day; ILS (Mus musculus [16]): 138%; Active dose range (Mus musculus [17]): 5 mg/kg/day; Optimal dose (Mus musculus [10]): 9.2 mg/kg/day; 30 day survivors (Mus musculus [18]): 1; Weight change (Mus musculus [11]): -4.56 g mouse-1 on day 8
